Results published in ChEMBL document CHEMBL2331357, “Bioassay-guided isolation of proanthocyanidins with antiangiogenic activities” (J Nat Prod, 2013).
The source made the active and inactive calls. No cut-off for these calls is given here.

Legend:
[1] = molecular target: T1, Vascular endothelial growth factor A, long form (Homo sapiens, UniProt P15692); assay: Binding affinity to recombinant VEGFA (unknown origin) measured for 60 seconds by surface plasmon resonance assay
T1 sequence (P15692 whole entry): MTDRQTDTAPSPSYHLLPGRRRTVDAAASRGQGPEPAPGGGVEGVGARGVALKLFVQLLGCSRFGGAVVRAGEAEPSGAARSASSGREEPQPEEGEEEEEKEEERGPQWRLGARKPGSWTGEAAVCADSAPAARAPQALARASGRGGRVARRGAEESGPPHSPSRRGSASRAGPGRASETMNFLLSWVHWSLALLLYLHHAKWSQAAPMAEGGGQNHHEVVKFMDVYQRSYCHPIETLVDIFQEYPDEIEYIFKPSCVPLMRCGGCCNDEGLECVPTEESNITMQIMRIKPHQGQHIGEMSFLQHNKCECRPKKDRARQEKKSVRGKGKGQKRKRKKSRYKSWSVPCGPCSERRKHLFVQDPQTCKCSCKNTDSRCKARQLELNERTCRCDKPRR
Summary of the method: (§1)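 Biacore CM5 chip; proteins (100 μg/mL in 10 mM NaOAc, pH 5.0) amine-coupled to 8−12 kRU alongside BSA and unmodified reference surfaces. Compounds from 4 mM DMSO stocks diluted 1:200 in PBS (10 mM NaH2PO4, 150 mM NaCl, pH 7.4; final DMSO 0.5%), 2-fold six-point series typically 0.025−1 μM, triplicate aliquots with buffer blanks. Association and dissociation recorded; thermodynamic KD derived.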

Placenta growth factor = molecular target: T2, Placenta growth factor (Homo sapiens, UniProt P49763); assay: Binding affinity to recombinant PIGF1 (unknown origin) measured for 60 seconds by surface plasmon resonance assay; summary of the method: as §1
T2 sequence (P49763 whole entry): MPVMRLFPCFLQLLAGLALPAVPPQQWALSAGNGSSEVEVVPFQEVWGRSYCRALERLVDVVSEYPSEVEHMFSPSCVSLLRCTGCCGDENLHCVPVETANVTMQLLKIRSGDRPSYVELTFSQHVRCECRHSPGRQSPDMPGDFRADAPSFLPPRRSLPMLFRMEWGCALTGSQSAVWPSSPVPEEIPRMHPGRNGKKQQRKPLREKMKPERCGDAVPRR

Jurkat = assay: Cytotoxicity against human Jurkat cells after 24 to 72 hrs by MTT assay; assay type: cell-based
Summary of the method: (§2)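 Cells kept in DMEM with 10% FBS, 2 mM L-glutamine, penicillin/streptomycin, 37 °C, 5% CO2, subcultured every two days. Seeded at 1 × 10^4 cells/well and grown without or with various compound concentrations; cell number quantified by MTT conversion at 24, 48 and 72 h. IC50 from at least two independent experiments in triplicate.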

MCF7 = assay: Cytotoxicity against human MCF7 cells after 24 to 72 hrs by MTT assay; assay type: cell-based; summary of the method: as §2
Gallus gallus [2] = species: Gallus gallus; assay: Antiangiogenic activity in chicken embryo chorioallantoic membrane model assessed as reduction of capillary formation at 2 ug/egg after 4 days; assay type: functional, tissue-based
Summary of the method: (§3)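 Fertilized chicken eggs incubated at 37 °C, humidified, turned several times; after 4 days a 1 cm2 window opened on the broad side. Test material applied per egg; controls received albumen (100 μL/egg); retinoic acid 2 μg/egg as positive control; at least five eggs per dose. Eggs reincubated two days, then vessels photographed under microscope; branch points compared with albumen controls; mean ± SD of three experiments, Student's t-test.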

Gallus gallus [3] = species: Gallus gallus; assay: Antiangiogenic activity in chicken embryo chorioallantoic membrane model assessed as inhibition of blood vessels growth at 2 ug/egg after 4 days; assay type: functional, tissue-based; summary of the method: as §3
Gallus gallus [4] = species: Gallus gallus; assay: Antiangiogenic activity in chicken embryo chorioallantoic membrane model assessed as reduction of junction of blood vessels at 10 ug/egg after 4 days; assay type: functional, tissue-based; summary of the method: as §3
Gallus gallus [5] = species: Gallus gallus; assay: Antiangiogenic activity in chicken embryo chorioallantoic membrane model assessed as reduction of size of blood vessels at 10 ug/egg after 4 days; assay type: functional, tissue-based; summary of the method: as §3
Gallus gallus [6] = species: Gallus gallus; assay: Antiangiogenic activity in chicken embryo chorioallantoic membrane model assessed as reduction of length of blood vessels at 10 ug/egg after 4 days; assay type: functional, tissue-based; summary of the method: as §3
Gallus gallus [7] = species: Gallus gallus; assay: Antiangiogenic activity in chicken embryo chorioallantoic membrane model assessed as reduction of number of blood vessels at 10 ug/egg after 4 days; assay type: functional, tissue-based; summary of the method: as §3
[8] = Antiangiogenic activity in chicken embryo chorioallantoic membrane model assessed as inhibition of blood vessels growth after 4 days; assay type: functional, tissue-based, Gallus gallus; summary of the method: as §3
Gallus gallus [9] = species: Gallus gallus; assay: Antiangiogenic activity in chicken embryo chorioallantoic membrane model assessed as inhibition of blood vessels growth at 10 ug/egg after 4 days; assay type: functional, tissue-based; summary of the method: as §3
[10] = molecular target: T3, Vascular endothelial growth factor receptor 1 (Homo sapiens, UniProt P17948); assay: Inhibition of recombinant VEGF-A/VEGFR-1 (unknown origin) interaction after 1 hr by ELISA
Summary of the method: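 Competitive ELISA: Fc/VEGFR-1 coated at 0.5 μg/mL for 16 h at RT, blocked 3 h with 1% BSA. PlGF-1 (5 ng/mL) or VEGF-A (10 ng/mL) in PBS with 0.1% BSA, 5 mM EDTA, 0.004% Tween 20 added with DMSO-dissolved compound, 1 h 37 °C then 1 h RT. Biotinylated anti-ligand antibody, avidin–biotin-HRP, o-phenylenediamine/H2O2 detection at 490 nm; triplicate points, repeated twice.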

[11] = molecular target: T3, Vascular endothelial growth factor receptor 1; assay: Inhibition of recombinant PlGF-1/VEGFR-1 (unknown origin) interaction after 1 hr by ELISA

T3 sequence (P17948 whole entry): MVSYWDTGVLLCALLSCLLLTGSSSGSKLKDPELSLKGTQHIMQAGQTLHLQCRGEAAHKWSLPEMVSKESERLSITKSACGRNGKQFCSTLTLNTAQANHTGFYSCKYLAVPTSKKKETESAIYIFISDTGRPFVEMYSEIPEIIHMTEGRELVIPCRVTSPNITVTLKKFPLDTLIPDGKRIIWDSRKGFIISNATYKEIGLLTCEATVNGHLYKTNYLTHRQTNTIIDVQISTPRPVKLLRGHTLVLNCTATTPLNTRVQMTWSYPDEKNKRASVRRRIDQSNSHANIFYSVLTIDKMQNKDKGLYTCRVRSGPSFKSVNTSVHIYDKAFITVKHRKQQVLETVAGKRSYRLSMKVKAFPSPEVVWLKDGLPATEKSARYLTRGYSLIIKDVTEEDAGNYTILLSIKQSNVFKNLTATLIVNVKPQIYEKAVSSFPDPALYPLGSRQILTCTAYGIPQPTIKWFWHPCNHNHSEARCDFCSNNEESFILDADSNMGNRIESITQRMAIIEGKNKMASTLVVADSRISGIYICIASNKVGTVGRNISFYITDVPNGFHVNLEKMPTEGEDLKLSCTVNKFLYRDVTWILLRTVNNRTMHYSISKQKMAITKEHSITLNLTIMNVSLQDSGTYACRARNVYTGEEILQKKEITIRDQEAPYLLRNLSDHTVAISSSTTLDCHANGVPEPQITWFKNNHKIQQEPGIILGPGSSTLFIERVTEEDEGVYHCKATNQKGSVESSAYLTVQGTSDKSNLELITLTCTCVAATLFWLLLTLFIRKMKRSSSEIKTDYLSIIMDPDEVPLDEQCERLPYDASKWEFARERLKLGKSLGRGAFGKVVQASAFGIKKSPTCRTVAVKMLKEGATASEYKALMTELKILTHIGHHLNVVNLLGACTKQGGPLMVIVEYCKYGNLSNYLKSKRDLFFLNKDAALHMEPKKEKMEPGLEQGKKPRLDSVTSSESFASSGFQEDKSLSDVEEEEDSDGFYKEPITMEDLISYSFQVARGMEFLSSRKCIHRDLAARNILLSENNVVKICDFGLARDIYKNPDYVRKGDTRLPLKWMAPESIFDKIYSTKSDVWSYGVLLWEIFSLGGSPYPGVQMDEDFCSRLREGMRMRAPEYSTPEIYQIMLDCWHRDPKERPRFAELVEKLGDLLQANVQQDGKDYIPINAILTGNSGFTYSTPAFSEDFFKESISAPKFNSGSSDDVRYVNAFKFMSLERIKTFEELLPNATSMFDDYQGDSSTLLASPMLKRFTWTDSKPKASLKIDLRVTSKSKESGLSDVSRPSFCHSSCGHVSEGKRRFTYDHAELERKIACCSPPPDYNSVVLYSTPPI

Kd ([1]; read-out: Kd) [nM] | Kd (Placenta growth factor; read-out: Kd) [nM] | Structure (SMILES) | IC50 (Jurkat) [µM] | IC50 (MCF7) [µM] | further results
476 | 394 | Oc1cc(O)c2c(c1)O[C@@]1(c3ccc(O)c(O)c3)Oc3cc(O)c4c(c3[C@@H]2[C@H]1O)O[C@H](c1ccc(O)c(O)c1)[C@@H](O)C4 [PROANTHOCYANIDIN A1] | > 70 | > 70 | –
– | – | CC1=C(/C=C/C(C)=C/C=C/C(C)=C/C(=O)O)C(C)(C)CCC1 | – | – | Activity (Gallus gallus [2]): Active; growth inhibition (GI) (Gallus gallus [3]): 75.5%
16 | 11 | Oc1ccc([C@@H]2C[C@@H](c3c(O)cc(O)c4c3O[C@H](c3ccc(O)cc3)[C@@H](O)C4)c3c(O)cc(O)cc3O2)cc1 | > 70 | > 70 | Activity (Gallus gallus [4]): Active; Activity (Gallus gallus [5]): Active; Activity (Gallus gallus [6]): Active; Activity (Gallus gallus [7]): Active; IC50 [8]: 9.79 µg; growth inhibition (GI) (Gallus gallus [9]): 56.2%; IC50 [10]: 50 µM; IC50 [11]: 15 µM
16.5 | 8.2 | O=c1cc(-c2ccc(O)c(-c3c(O)cc(O)c4c(=O)cc(-c5ccc(O)cc5)oc34)c2)oc2cc(O)cc(O)c12 [AMENTOFLAVONE] | – | – | –
48 | 23 | Oc1ccc([C@H]2Oc3c(c(O)cc4c3[C@H]3c5c(O)cc(O)cc5O[C@@](c5ccc(O)c(O)c5)(O4)[C@@H]3O)C[C@@H]2O)cc1 [GERANIN B] | > 70 | > 70 | IC50 [10]: 65 µM
– | – | Oc1ccc([C@@H]2C[C@@H](c3c(O)cc(O)c4c3O[C@H](c3ccc(O)cc3)[C@H](O)C4)c3c(O)cc(O)cc3O2)cc1 | > 70 | > 70 | Kd [1]: Not Active; Kd (Placenta growth factor): Not Active
– | – | Oc1cc(O)c2c(c1)O[C@@]1(c3ccc(O)c(O)c3)Oc3cc(O)c4c(c3[C@@H]2[C@H]1O)O[C@H](c1ccc(O)c(O)c1)[C@H](O)C4 [PROANTHOCYANIDIN A2] | > 70 | > 70 | Kd [1]: Not Active; Kd (Placenta growth factor): Not Active
